Most compounds without a hit are left out; they make up all but 2.2% or so of the library.
Ecoli rRNA inh: inhibitors of bacterial rRNA selective over humanized ribosomes; 1.6% of 350,000 active; GFP signal change (wild-type ribosome), % (concentration not given with the values); E. coli WT GFP vs humanized-ribosome RFP mutants, fluorescence, 24 h; hits give low values; DMSO median 0, no signal -100; AID 720706;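 active means significant combined selectivity score with lowered wild-type GFP, culture density cut under 30%, mutant RFP and density less affected; inactive means any of these conditions unmet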
Env fusion inh: inhibitors of HIV Env-mediated cell fusion; HeLa-JRFL Env/CEM21 cell fusion, luciferase; inhibition, % at 12.3 µM; 1.1% of 360,000 active; AID 651610;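 active means mean replicate inhibition score of at least 50 and every replicate individually at or above 50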
PvdQ acylase: blocks Pseudomonas aeruginosa PvdQ acylase activity. purified PvdQ acylase, fluorescence plate reader. inhibition, % at 10 µM. 0.063% of 340,000 active. AID 488965; in the data active means inhibition above about 30%, passing the limit was not always enough
FN deposit inh: fibronectin deposition inhibition; AID 743247; inhibition, % at 12.6 µM; 0.086% of 350,000 active; AH1F fibroblasts, Alexa488-fibronectin deposition fluorescence, overnight;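 active means mean inhibition across replicates of 30% or more, regardless of how many single replicates reach that level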
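Material: AH1F fibroblast monolayer depositing Alexa488-labelled fibronectin into matrix | Input: 10000 AH1F cells/well | Medium: DMEM plus 2% serum, read in PBS | Reagent: Alexa488-fibronectin, 24 nM final in well | Compound dosing: One dose per compound, pinned | Schedule: 1 h adhesion, overnight exposure | Measured by: Fluorescence at 485 nm excitation, 525 nm emission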
PDI inh: inhibitors of human protein disulfide isomerase. PDI insulin aggregation turbidity, A650, 90 min. inhibition, % at 10 µM. 0.052% of 350,000 active. AID 588391;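 active means mean inhibition across replicates of 30% or more, whatever share of single replicates reach that level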
Target sequence (P07237 whole entry, looked up): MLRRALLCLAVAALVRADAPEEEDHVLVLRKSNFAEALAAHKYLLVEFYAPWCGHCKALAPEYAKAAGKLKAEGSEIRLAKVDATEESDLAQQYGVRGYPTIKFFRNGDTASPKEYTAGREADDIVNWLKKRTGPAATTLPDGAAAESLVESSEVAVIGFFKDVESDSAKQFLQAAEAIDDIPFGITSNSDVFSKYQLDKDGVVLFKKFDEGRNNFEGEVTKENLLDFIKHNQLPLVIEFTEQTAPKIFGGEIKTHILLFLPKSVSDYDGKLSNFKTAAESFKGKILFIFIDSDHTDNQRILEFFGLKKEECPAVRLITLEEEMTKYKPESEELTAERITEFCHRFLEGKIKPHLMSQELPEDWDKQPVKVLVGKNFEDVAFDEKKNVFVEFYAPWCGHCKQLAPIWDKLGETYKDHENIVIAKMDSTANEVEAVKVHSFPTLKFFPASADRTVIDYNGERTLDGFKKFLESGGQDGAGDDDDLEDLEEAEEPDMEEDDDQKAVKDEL
ERp5 inh: blocks human ERp5 reductase activity on insulin; Q15084; ERp5 insulin aggregation, absorbance 650 nm, 90 min; inhibition, % at 9.99 µM; 0.05% of 350,000 active; AID 651711;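 active means mean replicate inhibition above about 25%, with every replicate also reaching it, limit read from the data, passing the limit was not always enough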
Numbers stand for hits.

For CCOc1ccc(Nc2ncnc3ccc([N+](=O)[O-])cc23)cc1 the results were Ecoli rRNA inh inactive, Env fusion inh inactive, PvdQ acylase 86, FN deposit inh inactive, PDI inh inactive and ERp5 inh inactive.
Screening O=C(COC(=O)c1ccc[nH]c1=O)Nc1ccc(N2CCCCC2)cc1 returned Ecoli rRNA inh inactive, Env fusion inh 62.3, PvdQ acylase inactive, FN deposit inh inactive, PDI inh inactive and ERp5 inh inactive.
Screening CCC(C(=O)c1ccccc1)N(C(=O)c1ccccc1Cl)N1C(=O)C2C3C=CC(C3)C2C1=O (configuration not stated) returned Env fusion inh 109.2, PvdQ acylase inactive and PDI inh inactive.
Cc1ccc(-c2ccc3c(c2)O[C@@H](CN(C)Cc2ccncc2)[C@@H](C)CN([C@@H](C)CO)S3(=O)=O)cc1 was read as Ecoli rRNA inh inactive, Env fusion inh inactive, FN deposit inh inactive and ERp5 inh inactive.
Cc1ccc(NC(=O)c2ccc(CN3CCc4ccccc4C3)cc2)cc1 was read as Env fusion inh 93, PvdQ acylase inactive and PDI inh inactive.
For COc1cccc(CNC(=O)CCC2CCCN(C/C=C/c3ccccc3OC)C2)c1 (configuration not stated) the results were Ecoli rRNA inh inactive, Env fusion inh inactive, PvdQ acylase inactive, FN deposit inh inactive, PDI inh inactive and ERp5 inh inactive.
`C[C@H](CO)N1C[C@H](C)[C@H](CN(C)S(=O)(=O)c2ccc(Cl)cc2)Oc2ccc(NC(=O)Nc3ccc(F)cc3)cc2CC1=O` gave Ecoli rRNA inh inactive, Env fusion inh inactive and ERp5 inh inactive.
For CN1CCN(C(=O)C[C@@H]2CC[C@H]3[C@@H](COc4ccc(NC(=O)C5CC5)cc4C(=O)N3C)O2)CC1 the results were Ecoli rRNA inh inactive, Env fusion inh inactive, FN deposit inh inactive and ERp5 inh inactive.
`CO[C@H]1CN(C)C(=O)c2cc(NS(=O)(=O)c3cccc(F)c3)ccc2OC[C@@H](C)NC[C@H]1C` gave Ecoli rRNA inh inactive, Env fusion inh inactive and FN deposit inh inactive.
Cc1cc(C)nc(/N=C(\N)Nc2ccc(OCCC(C)C)cc2)n1 was read as Ecoli rRNA inh inactive, Env fusion inh inactive, PvdQ acylase inactive, FN deposit inh inactive, PDI inh inactive and ERp5 inh inactive.
CCCCN(C(=O)C1=CC=CN2CCS(=O)(=O)N=C12)c1ccccc1 was read as Ecoli rRNA inh inactive, Env fusion inh inactive, PvdQ acylase inactive, FN deposit inh inactive, PDI inh 36.6 and ERp5 inh inactive.
`CC(C)Cn1c(N)c(C(=O)COC(=O)/C=C/c2cccs2)c(=O)n(C)c1=O` gave Ecoli rRNA inh -23, Env fusion inh inactive, PvdQ acylase inactive, FN deposit inh inactive, PDI inh inactive and ERp5 inh inactive.
`COc1ccc(NC(=O)Nc2ccc3c(c2)C(=O)N([C@H](C)CO)C[C@@H](C)[C@@H](CN(C)S(=O)(=O)c2ccc(F)cc2)OCCCC[C@@H](C)O3)cc1` gave Ecoli rRNA inh inactive, Env fusion inh inactive, FN deposit inh inactive and ERp5 inh inactive.
`Cc1cc(C)n(CC(O)CN(c2ccccc2)S(=O)(=O)c2ccccc2)n1` (configuration not stated) gave PvdQ acylase inactive and PDI inh inactive.
Fc1ccc(-c2cn(-c3ccccc3)c3[n+]2CCS3)cc1 was read as Ecoli rRNA inh inactive, Env fusion inh inactive, PvdQ acylase inactive, FN deposit inh inactive, PDI inh inactive and ERp5 inh inactive.
`CN(c1ccccc1)S(=O)(=O)c1ccc(-c2ccccc2)cc1` gave Ecoli rRNA inh -24, Env fusion inh inactive, PvdQ acylase inactive, FN deposit inh inactive, PDI inh inactive and ERp5 inh inactive.
For CC(C)N(C(=O)[C@H]1C[C@H](CC(=O)NCC23CC4CC(CC(C4)C2)C3)C(=O)N2CCc3c([nH]c4ccc(Cl)cc34)[C@]12C)C(C)C the results were Ecoli rRNA inh inactive, PvdQ acylase inactive, FN deposit inh inactive, PDI inh inactive and ERp5 inh inactive.
For CN1/C(=C\C(=O)c2cccnc2)Sc2ccccc21 the results were Ecoli rRNA inh inactive, Env fusion inh inactive, PvdQ acylase inactive, PDI inh inactive and ERp5 inh inactive.
Screening Cc1ccccc1S(=O)(=O)N(C)C[C@@H]1OCc2ccccc2-c2c(n(C)c3ccccc23)C(=O)N([C@H](C)CO)C[C@@H]1C returned Ecoli rRNA inh inactive, Env fusion inh 74, FN deposit inh inactive, PDI inh inactive and ERp5 inh inactive.
`COc1ccc(CN2CCNC(=O)C2CC(=O)NCCc2nc(C)c3c(n2)CCC3)cc1C` (configuration not stated) gave Ecoli rRNA inh inactive, Env fusion inh inactive, PvdQ acylase inactive, FN deposit inh inactive, PDI inh inactive and ERp5 inh inactive.
`Clc1ccc(-c2nc3ccc(Br)cn3c2Cc2ccsc2)cc1` gave Ecoli rRNA inh -22.9, Env fusion inh inactive, FN deposit inh inactive and ERp5 inh inactive.
O=C(C[C@H]1CC[C@@H]2[C@H](COC[C@@H](O)CN2C(=O)c2cnccn2)O1)NCc1ccc(F)cc1 was read as Ecoli rRNA inh inactive, Env fusion inh inactive, FN deposit inh inactive and ERp5 inh inactive.
Nc1[nH]c(C(=O)c2ccccc2)c(-c2ccccc2Cl)c1C(=O)c1ccccc1 was read as Ecoli rRNA inh -27.4, Env fusion inh inactive, FN deposit inh inactive and ERp5 inh inactive.
Screening COc1ccc(CN(C)CC(=O)Nc2cccc3ccccc23)cc1F returned Ecoli rRNA inh inactive, Env fusion inh inactive, PvdQ acylase inactive, FN deposit inh inactive, PDI inh inactive and ERp5 inh inactive.
Screening O=C(COc1ccc(Cl)cc1Cl)NC(=S)N1CCCc2ccccc21 returned Ecoli rRNA inh -25.8, PvdQ acylase inactive, PDI inh inactive and ERp5 inh inactive.
`CSC(=NS(=O)(=O)c1ccccc1)NNC(=O)c1c(-c2c(Cl)cccc2Cl)noc1C` gave Ecoli rRNA inh -20.8, Env fusion inh inactive, FN deposit inh inactive and ERp5 inh inactive.
For COc1cc(CC(=O)OCn2nnc3ccccc3c2=O)cc(OC)c1OC the results were Ecoli rRNA inh inactive, Env fusion inh inactive, PvdQ acylase inactive, FN deposit inh inactive, PDI inh inactive and ERp5 inh inactive.
For CCCN1[C@H](C(=O)NC2Cc3ccccc3C2)[C@@H](CO)[C@@H]2Cn3c(ccc(C4=CCCC4)c3=O)[C@@H]21 the results were Ecoli rRNA inh inactive and ERp5 inh inactive.
`C[C@@H]1CN([C@@H](C)CO)C(=O)c2cc(NC(=O)c3ccncc3)ccc2O[C@H]1CN(C)Cc1ccc2c(c1)OCO2` gave Ecoli rRNA inh inactive, Env fusion inh inactive and ERp5 inh inactive.

Assay outcomes from PubChem.
